What was measured:
Format in all cases: functional
[1] = system: Mycobacterium tuberculosis; test: Antimycobacterial activity against Mycobacterium tuberculosis H37Rv 331/88 after 14 days; details: H37Rv 331/88, 336 h
[2] = system: Mycobacterium tuberculosis; test: Antimycobacterial activity against Mycobacterium tuberculosis H37Rv 331/88 after 21 days; details: H37Rv 331/88, 504 h
Mycobacterium avium [3] = test: Antimycobacterial activity against Mycobacterium avium 330/80 after 14 days; details: 330/80, 336 h
Mycobacterium avium [4] = test: Antimycobacterial activity against Mycobacterium avium 330/80 after 21 days; details: 330/80, 504 h
Mycobacterium kansasii [5] = test: Antimycobacterial activity against Mycobacterium kansasii 235/80 after 7 days; details: 235/80, 168 h
In short: (§1)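 Šula's semisynthetic medium micromethod at 37 °C, read after 7, 14 and 21 days. The 1.0 McFarland suspension was diluted 10^-4. MIC determined. 6509/96 is a clinical isolate.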

Mycobacterium kansasii [6] = test: Antimycobacterial activity against Mycobacterium kansasii 235/80 after 14 days; details: 235/80, 336 h; in short: as §1
Mycobacterium kansasii [7] = test: Antimycobacterial activity against Mycobacterium kansasii 235/80 after 21 days; details: 235/80, 504 h; in short: as §1
Mycobacterium kansasii [8] = test: Antimycobacterial activity against Mycobacterium kansasii 6509/96 after 7 days; details: 6509/96, 168 h; in short: as §1
Mycobacterium kansasii [9] = test: Antimycobacterial activity against Mycobacterium kansasii 6509/96 after 14 days; details: 6509/96, 336 h; in short: as §1
Mycobacterium kansasii [10] = test: Antimycobacterial activity against Mycobacterium kansasii 6509/96 after 21 days; details: 6509/96, 504 h; in short: as §1
Staphylococcus aureus [11] = test: Antibacterial activity against Staphylococcus aureus CCM 4516/08 after 24 hrs by microdilution broth method; details: CCM 4516/08, 24 h
Staphylococcus aureus [12] = test: Antibacterial activity against Staphylococcus aureus CCM 4516/08 after 48 hrs by microdilution broth method; details: CCM 4516/08, 48 h
Staphylococcus aureus [13] = test: Antibacterial activity against methicillin-resistant Staphylococcus aureus H 5996/08 after 24 hrs by microdilution broth method; details: H 5996/08, 24 h
Staphylococcus aureus [14] = test: Antibacterial activity against methicillin-resistant Staphylococcus aureus H 5996/08 after 48 hrs by microdilution broth method; details: H 5996/08, 48 h
[15] = system: Staphylococcus epidermidis; test: Antibacterial activity against Staphylococcus epidermidis H 6966/08 after 24 hrs by microdilution broth method; details: H 6966/08, 24 h
In short: (§2)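 Mueller-Hinton broth microdilution (modified M07-A07), pH 7.4 (±0.2). Compounds dissolved in DMSO, tested at final 500 to 0.49 µmol/L. Inoculum in sterile water matched to 0.5 McFarland. Incubated in the dark, humid atmosphere, 35 °C, read at 24 and 48 h visually and at 540 nm. MIC taken as ≥95% growth reduction (IC95) versus control.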

[16] = system: Staphylococcus epidermidis; test: Antibacterial activity against Staphylococcus epidermidis H 6966/08 after 48 hrs by microdilution broth method; details: H 6966/08, 48 h; in short: as §2
Enterococcus sp. [17] = test: Antibacterial activity against Enterococcus sp. J 14365/08 after 24 hrs by microdilution broth method; details: J 14365/08, 24 h; in short: as §2
Enterococcus sp. [18] = test: Antibacterial activity against Enterococcus sp. J 14365/08 after 48 hrs by microdilution broth method; details: J 14365/08, 48 h; in short: as §2
Escherichia coli [19] = test: Antibacterial activity against Escherichia coli CCM4517 after 24 hrs by microdilution broth method; details: CCM4517, 24 h; in short: as §2
Escherichia coli [20] = test: Antibacterial activity against Escherichia coli CCM4517 after 48 hrs by microdilution broth method; details: CCM4517, 48 h; in short: as §2
Klebsiella pneumoniae [21] = test: Antibacterial activity against Klebsiella pneumoniae D 11750/08 after 24 hrs by microdilution broth method; details: D 11750/08, 24 h; in short: as §2
Klebsiella pneumoniae [22] = test: Antibacterial activity against Klebsiella pneumoniae D 11750/08 after 48 hrs by microdilution broth method; details: D 11750/08, 48 h; in short: as §2
Klebsiella pneumoniae [23] = test: Antibacterial activity against ESBL-positive Klebsiella pneumoniae J 14368/08 after 24 hrs by microdilution broth method; details: J 14368/08, 24 h; in short: as §2
Klebsiella pneumoniae [24] = test: Antibacterial activity against ESBL-positive Klebsiella pneumoniae J 14368/08 after 48 hrs by microdilution broth method; details: J 14368/08, 48 h; in short: as §2
Pseudomonas aeruginosa [25] = test: Antibacterial activity against Pseudomonas aeruginosa CCM 1961 after 24 hrs by microdilution broth method; details: CCM 1961, 24 h; in short: as §2
Pseudomonas aeruginosa [26] = test: Antibacterial activity against Pseudomonas aeruginosa CCM 1961 after 48 hrs by microdilution broth method; details: CCM 1961, 48 h; in short: as §2
Candida albicans [27] = test: Antifungal activity against Candida albicans ATCC 44859 after 24 hrs by microdilution broth method; details: ATCC 44859, 24 h
In short: (§3)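 CLSI M27-A3 broth microdilution in RPMI 1640 with glutamine, buffered to pH 7.0 with MOPS; DMSO diluent. Yeast inoculum 5 × 10^3 ± 0.2 CFU/mL. Moulds grown on Sabouraud agar 3–10 days before spore harvest, final inoculum 0.5-5 × 10^4 CFU/mL, checked in a Bürker chamber. Incubated dark, humid, 35 °C, read at 24 and 48 h visually and at 540 nm. MIC taken as ≥80% (yeasts) or ≥50% (filamentous) growth reduction versus control.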

Candida albicans [28] = test: Antifungal activity against Candida albicans ATCC 44859 after 48 hrs by microdilution broth method; details: ATCC 44859, 48 h; in short: as §3
Candida tropicalis [29] = test: Antifungal activity against Candida tropicalis 156 after 24 hrs by microdilution broth method; details: Candida tropicalis, 156, 24 h; in short: as §3
Candida tropicalis [30] = test: Antifungal activity against Candida tropicalis 156 after 48 hrs by microdilution broth method; details: Candida tropicalis, 156, 48 h; in short: as §3
Pichia kudriavzevii [31] = test: Antifungal activity against Candida krusei E28 after 24 hrs by microdilution broth method; details: E28, 24 h; in short: as §3
Pichia kudriavzevii [32] = test: Antifungal activity against Candida krusei E28 after 48 hrs by microdilution broth method; details: E28, 48 h; in short: as §3
Nakaseomyces glabratus [33] = test: Antifungal activity against Candida glabrata 20/I after 24 hrs by microdilution broth method; in short: as §3
Nakaseomyces glabratus [34] = test: Antifungal activity against Candida glabrata 20/I after 48 hrs by microdilution broth method; in short: as §3
Trichosporon asahii [35] = test: Antifungal activity against Trichosporon asahii 1188 after 24 hrs by microdilution broth method; details: Trichosporon asahii, 1188, 24 h; in short: as §3
Trichosporon asahii [36] = test: Antifungal activity against Trichosporon asahii 1188 after 48 hrs by microdilution broth method; details: Trichosporon asahii, 1188, 48 h; in short: as §3
Aspergillus fumigatus [37] = test: Antifungal activity against Aspergillus fumigatus 231 after 24 hrs by microdilution broth method; details: Aspergillus fumigatus, 231, 24 h; in short: as §3
Aspergillus fumigatus [38] = test: Antifungal activity against Aspergillus fumigatus 231 after 48 hrs by microdilution broth method; details: Aspergillus fumigatus, 231, 48 h; in short: as §3
Lichtheimia corymbifera [39] = test: Antifungal activity against Absidia corymbifera 272 after 24 hrs by microdilution broth method; details: Lichtheimia corymbifera, 272, 24 h; in short: as §3
Lichtheimia corymbifera [40] = test: Antifungal activity against Absidia corymbifera 272 after 48 hrs by microdilution broth method; details: Lichtheimia corymbifera, 272, 48 h; in short: as §3
[41] = system: Trichophyton mentagrophytes; test: Antifungal activity against Trichophyton mentagrophytes 445 after 24 hrs by microdilution broth method; details: Trichophyton mentagrophytes, 445, 24 h
[42] = system: Trichophyton mentagrophytes; test: Antifungal activity against Trichophyton mentagrophytes 445 after 48 hrs by microdilution broth method; details: Trichophyton mentagrophytes, 445, 48 h

Measured: MIC

O=C(Nc1ccc([N+](=O)[O-])c(C(F)(F)F)c1)c1ccc([N+](=O)[O-])cc1O
62.5 µM: Mycobacterium avium [3] | Mycobacterium avium [4]
3.9 µM: Staphylococcus aureus [13] | Staphylococcus aureus [14]
250 µM: Enterococcus sp. [17] | Pichia kudriavzevii [31] | Pichia kudriavzevii [32] | Trichosporon asahii [35] | Aspergillus fumigatus [37] | Aspergillus fumigatus [38]
500 µM: Enterococcus sp. [18] | Trichosporon asahii [36] | [41]
125 µM: Lichtheimia corymbifera [39] | Lichtheimia corymbifera [40]
32 µM: Mycobacterium kansasii [6] | Mycobacterium kansasii [7] | Mycobacterium kansasii [9] | Mycobacterium kansasii [10]
16 µM: [1] | [2] | Mycobacterium kansasii [5] | Mycobacterium kansasii [8]
7.81 µM: Staphylococcus aureus [11] | Staphylococcus aureus [12] | [15] | [16]
> 500 µM: all other assays above
